In ChEMBL document CHEMBL2150914, “Synthesis and biological evaluation of N-arylbenzo[b]thieno[3,2-d]pyrimidin-4-amines and their pyrido and pyrazino analogues as Ser/Thr kinase inhibitors” (Eur J Med Chem, 2012):

target: Cyclin-dependent kinase 5/CDK5 activator 1 (Homo sapiens, UniProt Q00535); experiment: Inhibition of human recombinant GST-tagged CDK5/p25 expressed in Escherichia coli using histone H1 as substrate and [gamma32P]ATP after 30 mins by scintillation counting
Sequence (Q00535 whole entry): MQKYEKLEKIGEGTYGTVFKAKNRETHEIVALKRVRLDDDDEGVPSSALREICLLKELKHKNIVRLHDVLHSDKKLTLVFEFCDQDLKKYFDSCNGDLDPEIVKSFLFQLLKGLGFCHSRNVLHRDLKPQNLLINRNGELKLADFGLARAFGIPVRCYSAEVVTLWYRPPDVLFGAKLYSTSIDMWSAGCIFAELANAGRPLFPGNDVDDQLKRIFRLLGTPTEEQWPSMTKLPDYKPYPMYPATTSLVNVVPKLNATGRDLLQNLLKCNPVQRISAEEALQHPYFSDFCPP
Sequence (Q15078 whole entry, further chain): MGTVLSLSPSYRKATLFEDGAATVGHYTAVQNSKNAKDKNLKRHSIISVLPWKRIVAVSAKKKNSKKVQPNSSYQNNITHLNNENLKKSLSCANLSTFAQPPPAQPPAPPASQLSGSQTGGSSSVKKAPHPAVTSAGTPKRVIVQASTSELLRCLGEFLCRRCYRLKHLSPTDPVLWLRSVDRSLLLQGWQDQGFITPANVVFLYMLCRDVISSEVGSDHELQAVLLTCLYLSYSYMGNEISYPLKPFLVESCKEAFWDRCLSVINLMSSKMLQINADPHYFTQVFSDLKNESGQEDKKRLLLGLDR

SMILES	IC50
Nc1ncnc2c1sc1ccccc12	5.2 µM
c1ccc(Nc2ncnc3c2sc2ccccc23)cc1	> 10 µM
COc1ccc(Nc2ncnc3c2sc2ccccc23)cc1	> 10 µM
COc1ccc(Nc2ncnc3c2sc2ccccc23)cc1OC	> 10 µM
COc1cc(Nc2ncnc3c2sc2ccccc23)cc(OC)c1	> 10 µM
COc1cc(Nc2ncnc3c2sc2ccccc23)cc(OC)c1OC	> 10 µM
c1ccc2c(c1)sc1c(Nc3ccc4c(c3)OCO4)ncnc12	> 10 µM
c1ccc2c(c1)sc1c(Nc3ccc4c(c3)OCCO4)ncnc12	> 10 µM
Fc1cc(Br)ccc1Nc1ncnc2c1sc1ccccc12	> 10 µM
O=[N+]([O-])c1cc(Nc2ncnc3c2sc2ccccc23)ccc1O	> 10 µM
c1ccc(Nc2ncnc3c2sc2ncccc23)cc1	> 10 µM
COc1ccc(Nc2ncnc3c2sc2ncccc23)cc1	> 10 µM
COc1ccc(Nc2ncnc3c2sc2ncccc23)cc1OC	> 10 µM
COc1cc(Nc2ncnc3c2sc2ncccc23)cc(OC)c1	> 10 µM
COc1cc(Nc2ncnc3c2sc2ncccc23)cc(OC)c1OC	> 10 µM
c1cnc2sc3c(Nc4ccc5c(c4)OCO5)ncnc3c2c1	> 10 µM
c1cnc2sc3c(Nc4ccc5c(c4)OCCO5)ncnc3c2c1	> 10 µM
Fc1cc(Br)ccc1Nc1ncnc2c1sc1ncccc12	> 10 µM
O=[N+]([O-])c1cc(Nc2ncnc3c2sc2ncccc23)ccc1O	> 10 µM
Nc1ncnc2c1sc1cccnc12	> 10 µM

target: Dual specificity tyrosine-phosphorylation-regulated kinase 1A (Rattus norvegicus, UniProt Q63470); experiment: Inhibition of rat recombinant GST-tagged DYRK1A expressed in Escherichia coli using KKISGRLSPIMTEQ as substrate and [gamma32P]ATP after 30 mins by scintillation counting
In short: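 Rat DYRK1A, expressed in E. coli as a GST fusion and purified on glutathione-agarose. Blanks subtracted. Activity given as % of uninhibited maximum. DMSO dilution controls.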

SMILES	IC50
Nc1ncnc2c1sc1ccccc12	5.1 µM
c1ccc(Nc2ncnc3c2sc2ccccc23)cc1	> 10 µM
COc1ccc(Nc2ncnc3c2sc2ccccc23)cc1	> 10 µM
COc1ccc(Nc2ncnc3c2sc2ccccc23)cc1OC	3.7 µM
COc1cc(Nc2ncnc3c2sc2ccccc23)cc(OC)c1	> 10 µM
COc1cc(Nc2ncnc3c2sc2ccccc23)cc(OC)c1OC	> 10 µM
c1ccc2c(c1)sc1c(Nc3ccc4c(c3)OCO4)ncnc12	> 10 µM
c1ccc2c(c1)sc1c(Nc3ccc4c(c3)OCCO4)ncnc12	> 10 µM
Fc1cc(Br)ccc1Nc1ncnc2c1sc1ccccc12	> 10 µM
O=[N+]([O-])c1cc(Nc2ncnc3c2sc2ccccc23)ccc1O	> 10 µM
c1ccc(Nc2ncnc3c2sc2ncccc23)cc1	> 10 µM
COc1ccc(Nc2ncnc3c2sc2ncccc23)cc1	> 10 µM
COc1ccc(Nc2ncnc3c2sc2ncccc23)cc1OC	2.9 µM
COc1cc(Nc2ncnc3c2sc2ncccc23)cc(OC)c1	> 10 µM
COc1cc(Nc2ncnc3c2sc2ncccc23)cc(OC)c1OC	> 10 µM
c1cnc2sc3c(Nc4ccc5c(c4)OCO5)ncnc3c2c1	> 10 µM
c1cnc2sc3c(Nc4ccc5c(c4)OCCO5)ncnc3c2c1	> 10 µM
Fc1cc(Br)ccc1Nc1ncnc2c1sc1ncccc12	0.89 µM
O=[N+]([O-])c1cc(Nc2ncnc3c2sc2ncccc23)ccc1O	> 10 µM
Nc1ncnc2c1sc1cccnc12	6 µM

target: Dual specificity protein kinase CLK1 (Homo sapiens, UniProt P49759); experiment: Inhibition of human recombinant GST-tagged CLK1 expressed in Escherichia coli using GRSRSRSRSRSR as substrate and [gamma32P]ATP after 30 mins by scintillation counting
Sequence (P49759 whole entry): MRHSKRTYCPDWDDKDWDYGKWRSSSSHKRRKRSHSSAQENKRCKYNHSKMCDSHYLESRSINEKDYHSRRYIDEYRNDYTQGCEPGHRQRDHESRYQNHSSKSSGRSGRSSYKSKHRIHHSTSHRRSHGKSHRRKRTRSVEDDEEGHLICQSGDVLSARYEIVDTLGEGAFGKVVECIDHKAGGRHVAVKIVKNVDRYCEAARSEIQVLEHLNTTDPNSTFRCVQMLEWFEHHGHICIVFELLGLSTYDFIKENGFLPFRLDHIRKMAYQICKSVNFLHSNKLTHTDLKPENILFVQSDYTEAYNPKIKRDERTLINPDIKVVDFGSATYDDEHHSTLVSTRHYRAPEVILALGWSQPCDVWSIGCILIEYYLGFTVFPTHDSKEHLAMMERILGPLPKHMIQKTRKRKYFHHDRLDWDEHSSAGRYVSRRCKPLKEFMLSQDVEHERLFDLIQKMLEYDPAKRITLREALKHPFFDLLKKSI

SMILES	IC50
c1ccc(Nc2ncnc3c2sc2ncccc23)cc1	4.5 µM
COc1ccc(Nc2ncnc3c2sc2ncccc23)cc1	3.3 µM
COc1ccc(Nc2ncnc3c2sc2ncccc23)cc1OC	3.4 µM
COc1cc(Nc2ncnc3c2sc2ncccc23)cc(OC)c1	> 10 µM
COc1cc(Nc2ncnc3c2sc2ncccc23)cc(OC)c1OC	> 10 µM
c1cnc2sc3c(Nc4ccc5c(c4)OCO5)ncnc3c2c1	2.2 µM
c1cnc2sc3c(Nc4ccc5c(c4)OCCO5)ncnc3c2c1	> 10 µM
Fc1cc(Br)ccc1Nc1ncnc2c1sc1ncccc12	2.1 µM
O=[N+]([O-])c1cc(Nc2ncnc3c2sc2ncccc23)ccc1O	> 10 µM
Nc1ncnc2c1sc1cccnc12	5.2 µM

system: not listed separately; experiment: Inhibition of pig CK1delta/epsilon isolated from brain using RRKHAAIGpSAYSITA as substrate and [gamma32P]ATP after 30 mins by scintillation counting; design: species or system Sus scrofa

SMILES	IC50
Nc1ncnc2c1sc1ccccc12	0.79 µM
c1ccc(Nc2ncnc3c2sc2ccccc23)cc1	> 10 µM
COc1ccc(Nc2ncnc3c2sc2ccccc23)cc1	> 10 µM
COc1ccc(Nc2ncnc3c2sc2ccccc23)cc1OC	> 10 µM
COc1cc(Nc2ncnc3c2sc2ccccc23)cc(OC)c1	> 10 µM
COc1cc(Nc2ncnc3c2sc2ccccc23)cc(OC)c1OC	> 10 µM
c1ccc2c(c1)sc1c(Nc3ccc4c(c3)OCO4)ncnc12	> 10 µM
c1ccc2c(c1)sc1c(Nc3ccc4c(c3)OCCO4)ncnc12	> 10 µM
Fc1cc(Br)ccc1Nc1ncnc2c1sc1ccccc12	> 10 µM
O=[N+]([O-])c1cc(Nc2ncnc3c2sc2ccccc23)ccc1O	> 10 µM
c1ccc(Nc2ncnc3c2sc2ncccc23)cc1	0.18 µM
COc1ccc(Nc2ncnc3c2sc2ncccc23)cc1	0.52 µM
COc1ccc(Nc2ncnc3c2sc2ncccc23)cc1OC	> 10 µM
COc1cc(Nc2ncnc3c2sc2ncccc23)cc(OC)c1	> 10 µM
COc1cc(Nc2ncnc3c2sc2ncccc23)cc(OC)c1OC	> 10 µM
c1cnc2sc3c(Nc4ccc5c(c4)OCO5)ncnc3c2c1	0.44 µM
c1cnc2sc3c(Nc4ccc5c(c4)OCCO5)ncnc3c2c1	> 10 µM
Fc1cc(Br)ccc1Nc1ncnc2c1sc1ncccc12	0.28 µM
O=[N+]([O-])c1cc(Nc2ncnc3c2sc2ncccc23)ccc1O	> 10 µM
Nc1ncnc2c1sc1cccnc12	1.8 µM

target: Glycogen synthase kinase-3 (Sus scrofa, UniProt B2LUN4+I6LNT8); experiment: Inhibition of pig GSK3alpha/beta isolated from brain using YRRAAVPPSPSLSRHSSPHQpSEDEEE as substrate and [gamma32P]ATP after 30 mins by scintillation counting
In short: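 Assay run at 30 °C in one of two buffers: buffer A (Tris-HCl pH 7.5 with MgCl2, EGTA, DTT, heparin) or buffer B (Mops pH 7.2 with beta-glycerophosphate, EGTA, MgCl2, DTT, vanadate). Peptide substrate. Blank values subtracted and activity expressed as % of maximal, uninhibited activity. Controls with matching DMSO dilutions.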

SMILES	IC50
Nc1ncnc2c1sc1ccccc12	> 10 µM
c1ccc(Nc2ncnc3c2sc2ccccc23)cc1	> 10 µM
COc1ccc(Nc2ncnc3c2sc2ccccc23)cc1	> 10 µM
COc1ccc(Nc2ncnc3c2sc2ccccc23)cc1OC	> 10 µM
COc1cc(Nc2ncnc3c2sc2ccccc23)cc(OC)c1	> 10 µM
COc1cc(Nc2ncnc3c2sc2ccccc23)cc(OC)c1OC	> 10 µM
c1ccc2c(c1)sc1c(Nc3ccc4c(c3)OCO4)ncnc12	> 10 µM
c1ccc2c(c1)sc1c(Nc3ccc4c(c3)OCCO4)ncnc12	> 10 µM
Fc1cc(Br)ccc1Nc1ncnc2c1sc1ccccc12	> 10 µM
O=[N+]([O-])c1cc(Nc2ncnc3c2sc2ccccc23)ccc1O	> 10 µM
c1ccc(Nc2ncnc3c2sc2ncccc23)cc1	> 10 µM
COc1ccc(Nc2ncnc3c2sc2ncccc23)cc1	> 10 µM
COc1ccc(Nc2ncnc3c2sc2ncccc23)cc1OC	> 10 µM
COc1cc(Nc2ncnc3c2sc2ncccc23)cc(OC)c1	> 10 µM
COc1cc(Nc2ncnc3c2sc2ncccc23)cc(OC)c1OC	> 10 µM
c1cnc2sc3c(Nc4ccc5c(c4)OCO5)ncnc3c2c1	> 10 µM
c1cnc2sc3c(Nc4ccc5c(c4)OCCO5)ncnc3c2c1	> 10 µM
Fc1cc(Br)ccc1Nc1ncnc2c1sc1ncccc12	> 10 µM
O=[N+]([O-])c1cc(Nc2ncnc3c2sc2ncccc23)ccc1O	> 10 µM
Nc1ncnc2c1sc1cccnc12	> 10 µM
